Only a selection was taken, and hits are over-represented in it overall.
UPR XBP1 act – adaptive UPR (XBP1) activation; CHO-XBP1 luciferase reporter, IRE1-XBP1 UPR activation, luminescence; percent of tunicamycin response, DMSO as zero; activation, % at 20 µM; 330,000 tested, 0.33% active;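 active means versus positive control, 20 µM dose yields 30% or more activation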;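 further: 100% = tunicamycin at 10 µg/mL and 0% = DMSO only wells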
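Assay system: IRE1-XBP1 luciferase reporter CHO line. Input: 1000 cells/well. Buffer or medium: F12 with 10% serum. Doses: 20 µM, 1% DMSO. Times: overnight seeding at 37 °C, 6 h compound treatment at 37 °C. Technique: Steady-Glo luciferase glow luminescence, 10 min after reagent addition.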
TLR9-MyD88 inh – TLR9-MyD88 interaction inhibition; 340,000 tested, 0.21% active; AID 504734; inhibition, % at 4.98 µM; CHO BLA complementation TLR9-MyD88, CCF4 FRET ratio;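 active means inhibition above the mean over all tested compounds plus 3 SD, cut at about 21% in these data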;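 further: 0% = DMSO only wells and 100% = clavulanate BLA inhibitor control wells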
TLR4 MyD88 comp – inhibitors of human TLR4-MyD88 binding | O00206+Q99836 | HeLa CL3-4 TLR4/MyD88 BLA complementation, FRET ratio | inhibition, % at 8.4 µM | 200,000 tested, 0.18% active | AID 861; in the data active means inhibition above about 25%;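 further: 0% = vehicle and 100% = reference inhibitor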
NOD2-RIPK2 inh – blocks binding of human NOD2 to RIPK2. CHO BLA complementation NOD2-RIPK2, CCF4 ratio. inhibition, % at 4.98 µM. 360,000 tested, 0.38% active. AID 624267; in the data active means inhibition above about 21%;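 further: 0% = vehicle only and 100% = reference blocker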
Target sequence (O43353 whole entry, looked up): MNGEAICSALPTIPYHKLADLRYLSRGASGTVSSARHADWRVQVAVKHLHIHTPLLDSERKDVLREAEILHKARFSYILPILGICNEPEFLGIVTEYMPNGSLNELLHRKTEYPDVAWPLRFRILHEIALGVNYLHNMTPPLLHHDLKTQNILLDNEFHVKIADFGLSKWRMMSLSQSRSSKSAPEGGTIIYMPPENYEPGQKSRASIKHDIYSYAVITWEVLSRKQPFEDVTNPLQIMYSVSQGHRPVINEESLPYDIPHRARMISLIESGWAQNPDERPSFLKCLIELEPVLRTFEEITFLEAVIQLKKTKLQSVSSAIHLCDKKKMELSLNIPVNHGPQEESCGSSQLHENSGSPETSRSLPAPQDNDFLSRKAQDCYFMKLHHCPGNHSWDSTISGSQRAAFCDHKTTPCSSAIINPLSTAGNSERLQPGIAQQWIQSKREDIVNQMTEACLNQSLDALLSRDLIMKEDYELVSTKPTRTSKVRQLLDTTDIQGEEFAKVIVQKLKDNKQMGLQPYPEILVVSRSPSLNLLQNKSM
CHOP UPR activ – activators of apoptotic arm of unfolded protein response (CHOP); 330,000 tested, 0.34% active; activation, % at 10 µM; CHO-CHOP luciferase reporter, UPR activation, luminescence; percent of tunicamycin response over DMSO baseline;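 active means at 10 µM dose, activation of 40% or more, normalized to positive control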;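 further: 100% = tunicamycin at 10 µg/mL and 0% = DMSO alone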
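Assay system: CHO-CHOP cells, stable luciferase reporter of PERK-eIF2a-CHOP signalling / Buffer or medium: F12 plus 10% serum / Compound dosing: one dose, 10 µM in 0.5% DMSO / Times: 6 h compound treatment, 37 °C / Technique: luciferase luminescence / Read-out: % reporter activation, DMSO baseline versus tunicamycin full activation / Benchmarks: tunicamycin and DMSO controls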
CHOP inhibitor – blocks CHOP induction under ER stress. inhibition, % at 10 µM. CHO-K1 CHOP-promoter luciferase, tunicamycin-induced, 15-18 h. 220,000 tested, 3.8% active;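 active means compounds that reduced the stress-induced luciferase reporter signal by more than about 70% of percent inhibition, limit read from the data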;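 further: 0% = tunicamycin plus vehicle and 100% = wells without tunicamycin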
UPR XBP1 confirm – confirmation of adaptive unfolded protein response (XBP1) activators. shares compounds with UPR XBP1 act. 1,000 tested, 63% active. activation, % at 20 µM. CHO-XBP1 IRE1-XBP1 luciferase reporter, luminescence;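 active means reporter signal at least 30% of the positive control's activation in two or more of four replicate wells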;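 further: plate controls were DMSO negative control for no effect and tunicamycin 10 µg/mL positive control for full effect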
Starred values were filed as active, the others as inactive; nt = not tested or not shown; ! = not active in a repeat.

SMILES | UPR XBP1 act | TLR9-MyD88 inh | TLR4 MyD88 comp | NOD2-RIPK2 inh | CHOP UPR activ | CHOP inhibitor | UPR XBP1 confirm
CCOC(=O)c1cc(-c2ccccc2)n(CCC(=O)O)c1C | -3 | 1 | 2 | -7 | 0 | 20 | nt
N=c1c2c(n(Cc3ccc(F)cc3)c3c1CCC3)CCC2 | 149* | -2 | 23 | 0 | -2 | 4 | 1
CCC[C@@H](CN[C@@H](CNC)[C@H](C)CC)NCC1CCC(C(C)(C)C)CC1 (some centres undefined) | 51* | 0 | nt | -3 | 33 | nt | 30*
C=CCc1cccc(C=Nc2c[nH]c(=O)[nH]c2=O)c1O | -2 | -5 | nt | -9 | 2 | nt | nt
CCOC(=O)/C(=N\Nc1ccc(C(C)=O)cc1)c1csc(Nc2ccccc2)n1 | 46* | 8 | 5 | -7 | 7 | 46 | 94*
CCCCCNC(=O)C(c1ccc(C(F)(F)F)cc1)n1c(=O)c(-c2ccco2)nc2ccccc21 (centres undefined) | nt | nt | nt | -16 | nt | nt | nt
CCOC(=O)c1c(NC(=S)N2CCN(C)CC2)sc2c1CCN(C(=O)OCC)C2 | 2 | -5 | nt | 8 | 7 | -4 | nt
CSCCC(NC(=O)c1ccccc1Br)C(=O)NNC(=O)c1ccncc1 (centres undefined) | -4 | 5 | nt | -9 | 1 | nt | nt
CCOc1ccc(C(=O)Nc2cc(C)c3c(=O)oc4ccccc4c3n2)cc1 | 52* | 0 | 9 | -6 | 0 | -4 | 2
Cc1cc(NC(=O)C2CCN(C(=O)c3ccco3)CC2)ccc1Br | -3 | -3 | nt | 4 | 1 | nt | nt
Clc1ccc(C2=Nn3c(nnc3-c3cc(-c4ccccc4)n[nH]3)SC2)cc1 | 66* | -11 | 10 | -11 | 14 | -27 | 51*
COc1ccc(OCC(=O)Sc2ccc(C)cc2)cc1 | 35* | 4 | 2 | 4 | 7 | 83* | 8
CC1CCCCC1NC(=O)c1cc(S(=O)(=O)N2CCOCC2)ccc1Cl (centres undefined) | -1 | 6 | nt | -8 | 1 | nt | nt
COc1cc(S(=O)(=O)n2ccc(C)n2)c(C)cc1C | nt | 9 | nt | 12 | nt | nt | nt
CCN(CC(=O)Nc1c(F)cccc1F)C(=O)C1CC1C (centres undefined) | -2 | -8 | nt | -5 | -1 | nt | nt
O=C(CSc1nc2ccccc2c2nc3ccccc3n12)NCc1ccco1 | -2 | 2 | -8 | 3 | -3 | -14 | nt
COc1ccc(-c2ccc3c(c2)S(=O)(=O)c2cccc(C(=O)NCCOc4ccccc4Cl)c2C3=O)cc1OC | 94* | 11 | nt | 2 | 24 | nt | 46*
Cc1ccc(Nc2nc(NCCO)c3ccccc3n2)cc1C | 39* | -4 | nt | 16 | 14 | nt | 39*
CC(Oc1cc2oc(=O)cc(-c3ccccc3)c2cc1Cl)C(=O)NCC1CCC(C(=O)O)CC1 (centres undefined) | -1 | 5 | nt | -9 | 1 | nt | nt
O=C(Nc1nc(-c2cccnc2)cs1)c1cccc([N+](=O)[O-])c1 | 31* | 2 | 5 | -2 | 7 | 88* | 11
CC(=O)Nc1cccc(C(=O)Nc2cccnc2)c1 | 1 | -12 | -15 | -10 | 0 | 2 | nt
CCOC(=O)N1CCN(C(=O)C[C@@H]2C[C@@]3(C(=O)OCC)CCC=C3N(Cc3cccc4ccccc34)C2=O)CC1 | nt | nt | nt | 5 | nt | nt | nt
CCc1cc2c(N=Nc3c(O)[nH]c4ccccc34)ncnc2s1 | 35* | 2 | 5 | 2 | 16 | 52 | 4
CCCc1nc(-c2cc3ccc(C)cc3[nH]c2=O)no1 | 3 | -2 | 2 | 10 | 1 | -6 | nt
O=C1C2C3C=CC(CC3)C2C(=O)N1/N=C/c1ccc(O)c(O)c1 (centres undefined) | 45* | -4 | -1 | 0 | 23 | 9 | 18
SMILES | UPR XBP1 act | TLR9-MyD88 inh | TLR4 MyD88 comp | NOD2-RIPK2 inh | CHOP UPR activ | CHOP inhibitor | UPR XBP1 confirm
CCOc1ccc(N2C(=O)C(=O)/C(=C(/O)c3ccccc3)C2c2ccccc2[N+](=O)[O-])cc1 (centres undefined) | 34* | 8 | nt | 15 | 0 | -15 | 0
CCCCCCCCCCOC(=O)Cn1c(COc2ccccc2)[n+](C)c2ccccc21 | 72* | -3 | nt | 0 | 10 | nt | 26
Cc1cccc(CNC(=O)c2sc(=O)n(Cc3ccc(S(C)(=O)=O)cc3)c2C)c1 | nt | nt | nt | -10 | nt | nt | nt
Cc1ccc2nc(Cl)c(C3CC(c4cccs4)=NN3S(C)(=O)=O)cc2c1 (centres undefined) | 2 | -6 | 3 | -11 | 3 | -3 | nt
Cc1cc(C)c(S(=O)(=O)N2CCCC(C(=O)NCc3cccnc3)C2)c(C)c1 (centres undefined) | -5 | -10 | nt | 5 | 2 | nt | nt
COc1ccc(OC)c(NC(=O)C(C)N2c3cccc4cccc(c34)S2(=O)=O)c1 (centres undefined) | 4 | -11 | nt | -6 | 0 | nt | nt
Cc1ccc(/C=C2\Oc3cc(OCC(=O)NN)ccc3C2=O)o1 | -1 | 5 | nt | -10 | 0 | nt | nt
COc1ccccc1Cc1nc(-c2ccc(Br)o2)no1 | 1 | -8 | -9 | 1 | 5 | 35 | nt
CCCCCn1c(N)c(-c2nc3ccccc3o2)c2c([N+](=O)[O-])nn(CC)c(=O)c21 | 38* | 0 | -5 | -10 | 16 | 23 | 53*
CCOC(=O)C1=C[C@@H](c2ccccc2)N(S(=O)(=O)c2ccc(C)cc2)[C@H]1c1ccc(OC)cc1 | nt | nt | nt | -16 | nt | nt | nt
COc1ccc(/C=C/C(=O)N2CCN(S(=O)(=O)c3ccccc3Br)CC2)cc1OC | 0 | 3 | nt | -2 | 1 | nt | nt
CCc1ccc(OCC(=O)NC(=S)Nc2ccc(S(=O)(=O)NC3CCCCC3)cc2)cc1 | -2 | 2 | 4 | -7 | 0 | 56 | nt
CN(C)CCOc1ccc(-c2c(-c3ccccc3)sc3ccccc23)cc1 | 60* | -1 | nt | 4 | 4 | nt | 55*
CCN(CC)S(=O)(=O)c1cc(C(=O)OCC(=O)Nc2cccc(Br)c2)ccc1F | -2 | -2 | 1 | 0 | 0 | 27 | nt
Cc1ccc(S(=O)(=O)Nc2ccc3[nH]ccc3c2)cc1 | -2 | 2 | nt | -4 | 3 | nt | nt
CCOC(=O)C1=C(C)Nc2sc(C(=O)c3ccc(F)cc3)c(N)c2C1c1ccc(C(=O)OC)cc1 (centres undefined) | 4 | -16 | -11 | -1 | 7 | 30 | nt
COC(=O)C1=C(C)N(Cc2ccccc2)C(=NCc2cccc(Cl)c2)N[C@H]1c1cccc(F)c1 | 45* | -3 | nt | -3 | 19 | nt | 19
CCSc1nnc(NC(=O)C2CCN(S(=O)(=O)c3ccccc3C(F)(F)F)CC2)s1 | -2 | -10 | 10 | -9 | 6 | 50 | nt
Cc1cc(C(=O)OCC(=O)Nc2cccc(S(=O)(=O)N(C)C)c2)c(C)o1 | -1 | -15 | nt | -14 | 2 | 5 | nt
